Data taken from PMC8319958 (ACS chemical biology, 2020).
Numbered stars: 1 amine (or outer) side, 2 acyl side, 3 side chain; on linkers, the order of the positions; unused ones are H or OH. Peptide text beside a SMILES is read from it. * marks the point of attachment. AMC = Cc1cc(=O)oc2cc(N*)ccc12; Suc = O=C(CCC(=O)[*:2])[*:1]; Cbz = O=C(OCc1ccccc1)*

Experiments:
proteasome = molecular target: T1, proteasome (Homo sapiens, UniProt P28074); assay: Proteasome stimulation in cells detected with TAS probes; assay type: cell-based; settings: cells dosed 1 h with stimulator, washed, TAS3 added, monitored over 60 min
T1 sequence (P28074 60-263): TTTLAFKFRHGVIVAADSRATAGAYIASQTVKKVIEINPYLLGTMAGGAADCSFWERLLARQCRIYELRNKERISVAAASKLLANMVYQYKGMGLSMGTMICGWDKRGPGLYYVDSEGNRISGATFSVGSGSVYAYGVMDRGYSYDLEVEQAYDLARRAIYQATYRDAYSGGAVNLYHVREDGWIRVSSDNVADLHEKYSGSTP
Procedure, shortened: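 Cells (A549, 5000/well, adhered) were pretreated 1 h with test compound in culture medium and washed three times with PBS. They were then given 10 μM probe in modified KRBH buffer, and fluorescence was read on a plate reader for […]. After 25 min equilibration each well was zeroed, linear regression was fitted, and activity was expressed as % of the DMSO control.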

20S CP = 20S CP (Homo sapiens, UniProt P28074); assay: LC/MS assay of library peptide cleavage by 20S CP; assay type: biochemical; settings: 12 μM peptide, 9 nM 20S CP, 50 mM Tris pH 7.4, 37 °C, 1 h, triplicate
Procedure, shortened: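 Peptide stocks were 600 μM in DMSO, diluted to 12 μM final in 50 mM Tris pH 7.4. One triplicate got purified 20S CP (9 nM final) and the other buffer alone; both ran 1 h at 37 °C. An equal volume of acetonitrile denatured the enzyme. LC/MS EIC peak areas of intact peptide were scaled to the buffer-control mean (set to 1) to give fraction remaining. The four-mer product mass confirmed the cleavage site.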

A549 cells = assay: Live-cell probe cleavage in A549 cells, with or without proteasome inhibitors; assay type: cell-based; settings: 10 μM probe, monitored over 60 min
MM.1R = assay: Cell viability; assay type: cell-based; settings: 48 h, read-out: IC50 (cell viability)

CC(C)c1ccc2c(c1)c(SC(C)(C)C)c(CC(C)(C)C(=O)O)n2Cc1ccc(Cl)cc1 [MK-886]
proteasome stimulation (% activity vs DMSO control) (proteasome): strong stimulators

D-Phe
cleavage by 20S CP (in words) (20S CP): did not accept

Cc1cc(=O)oc2cc(NC(=O)[C@H](Cc3ccc(O)cc3)NC(=O)[C@@H](NC(=O)[C@H](CC(C)C)NC(=O)[C@H](CC(C)C)NC(=O)CCC(=O)O)C(C)C)ccc12 [Suc-LLVY-AMC] (Suc-LLVY-{AMC})
fluorescence signal (RFU) in cells compared to TAS1 (A549 cells): significantly lower

CC(C)C[C@@H](C=O)NC(=O)[C@H](CC(C)C)NC(=O)[C@H](CC(C)C)NC(=O)OCc1ccccc1 [MG-132] (Cbz-Leu-Leu-Leu-aldehyde)
IC50 (MM.1R): 264 nM
